Results taken from article PMC3215888 (Cancer Chemotherapy and Pharmacology, 2011).
Where two headings read alike, the source gives them in different places.

Columns and labels:
[1] = test system: CHLA-32 Ewing sarcoma cell line; experiment: DIMSCAN in vitro testing, 96 h; type: cell-based; details: for IC50: 96 h
Summary of the method: (§1)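 Neuroblastoma and Ewing sarcoma lines, STR-verified and maintained as in the originators' reports. Exposed for 96 h to test compound (DMSO stock diluted in medium) at 1 nM–10 μM. Viable cells quantified by fluorescein diacetate fluorescence with DIMSCAN digital image microscopy. Absolute IC50 = concentration giving 50% growth inhibition vs controls. Relative IC50 = concentration giving 50% of the maximum inhibitory effect.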

[2] = test system: solid tumor xenograft models; experiment: Objective responses across the solid tumor xenograft panel; type: in vivo, mice; details: MTD 20.8 mg/kg
Summary of the method: (§2)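 Female CB17 scid mice bearing subcutaneous tumors, 10 per group. Dosed by oral gavage twice daily, 5 days weekly for 6 weeks, at 20.8, 10.4, 5.2 or 2.6 mg/kg, in 10% 2-hydroxypropyl-β-cyclodextrin/1% sodium bicarbonate. Event = quadrupled tumor volume; EFS by Kaplan–Meier, exact log-rank test. Per-mouse scores PD/SD/PR (≥50% regression)/CR (<0.10 cm3)/MCR; group median reported. PR, CR and MCR count as objective responses.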

ALL xenograft models = experiment: Objective responses across the ALL xenograft panel; type: in vivo, mice
Summary of the method: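 Female NOD/scid mice inoculated intravenously with leukemia cells, 8 per group. Test compound suspended in 10% 2-hydroxypropyl-β-cyclodextrin/1% sodium bicarbonate in water. Given by oral gavage twice daily, 5 days weekly for 3 weeks, at 20.8, 10.4, 5.2 or 2.6 mg/kg. Blood %hCD45 of leukocytes tracked; event = hCD45 reaching 25%. EFS by Kaplan–Meier, exact log-rank vs controls. Median group response from individual scores.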

[3] = test system: CHLA-119 neuroblastoma cell line; experiment: DIMSCAN in vitro testing, 96 h; type: cell-based; details: for IC50: Neuroblastoma cell, 96 h
Summary of the method: as §1

[4] = test system: CHLA-258 Ewing sarcoma cell line; experiment: DIMSCAN in vitro testing, 96 h; type: cell-based; details: for IC50: 96 h
Summary of the method: as §1

[5] = test system: Ewing sarcoma (n = 11) and neuroblastoma (n = 17) cell lines; experiment: DIMSCAN in vitro testing, 96 h, whole extended panel; type: cell-based
[6] = test system: Aurora kinase A mutation (T217D); details: cited from earlier work
[7] = test system: SK-N-MC Ewing sarcoma cell line; experiment: DIMSCAN in vitro testing, 96 h; type: cell-based; details: for IC50: Homo sapiens, 96 h
Summary of the method: as §1

[8] = test system: LA–N-6 neuroblastoma cell line; experiment: DIMSCAN in vitro testing, 96 h; type: cell-based; details: for IC50: Neuroblastoma cell, 96 h
Summary of the method: as §1

[9] = test system: NB-EBc1 Neuroblastoma xenograft; type: in vivo, mice
Summary of the method: as §2

[10] = test system: A-673 Ewing sarcoma cell line; experiment: DIMSCAN in vitro testing, 96 h; type: cell-based; details: for IC50: Homo sapiens, A673, 96 h
Summary of the method: as §1

[11] = test system: SK-N-BE(1) neuroblastoma cell line; experiment: DIMSCAN in vitro testing, 96 h; type: cell-based; details: for IC50: Neuroblastoma cell, 96 h
[12] = test system: CHLA-136 neuroblastoma cell line; experiment: DIMSCAN in vitro testing, 96 h; type: cell-based; details: for IC50: Neuroblastoma cell, 96 h
Summary of the method: as §1

[13] = test system: SMS-KCNR neuroblastoma cell line; experiment: DIMSCAN in vitro testing, 96 h; type: cell-based; details: for IC50: 96 h
Summary of the method: as §1

[14] = test system: NB-1382 Neuroblastoma xenograft; type: in vivo, mice; details: 20.8 mg/kg
Summary of the method: as §2

COc1cc(Nc2ncc3c(n2)-c2ccc(Cl)cc2C(c2c(F)cccc2OC)=NC3)ccc1C(=O)O [MLN8237]
IC50 ([1]; read-out: Absolute IC50): 0.136 µM | IC50 ([1]; read-out: Relative IC50): 0.092 µM | Ymin ([1]; CHLA-32, minimum T/C): 13.1% | objective responses out of 9 models in the solid tumor panel [2]: 5 | ALL xenografts classified as objective responses (ALL xenograft models; 0.25MTD, three models): two out of three | response in ALL models (ALL xenograft models; 0.5MTD, three models): CR in each of three ALL models | ALL xenografts with objective responses, of 3 tested (ALL xenograft models; MTD 20.8 mg/kg): 3 | Ymin ([3]; CHLA-119, minimum T/C): 0.5% | IC50 ([3]; read-out: Absolute IC50): 0.022 µM | IC50 ([3]; read-out: Relative IC50): 0.022 µM | IC50 ([4]; read-out: Absolute IC50): 0.132 µM | IC50 ([4]; read-out: Relative IC50): 0.082 µM | Ymin ([4]; CHLA-258, minimum T/C): 18.8% | Ymin, maximum ([5]; maximum of 28 cell lines): 48.1% | Ymin, median ([5]; median of 28 cell lines): 10.9% | Ymin, minimum ([5]; minimum of 28 cell lines): 0.5% | IC50 ([5]; read-out: Absolute IC50, maximum): 10 µM | IC50 ([5]; read-out: Absolute IC50, median): 0.037 µM | IC50 ([5]; read-out: Absolute IC50, minimum): 0.01 µM | IC50 ([5]; read-out: Relative IC50, maximum): 10 µM | IC50 ([5]; read-out: Relative IC50, median): 0.032 µM | IC50 ([5]; read-out: Relative IC50, minimum): 0.009 µM | inhibition of Aurora kinase A T217D mutant [6]: impervious | IC50 ([7]; read-out: Absolute IC50): 0.072 µM | IC50 ([7]; read-out: Relative IC50): 0.066 µM | Ymin ([7]; minimum T/C): 2.8% | Ymin ([8]; LA–N-6, minimum T/C): 32.1% | IC50 ([8]; read-out: Absolute IC50): 0.054 µM | IC50 ([8]; read-out: Relative IC50): 0.031 µM | EFS T/C ([9]; 2.6 mg/kg): 1.7 | EFS activity ([9]; 2.6 mg/kg): Low | Estimate of median time to event ([9]; 2.6 mg/kg): 9.6 days | Median group response ([9]; 2.6 mg/kg): PD2 (if the TGD value >1.5, the mouse was considered PD2) | Response activity ([9]; 2.6 mg/kg): Int | Tumor volume T/C ([9]; 2.6 mg/kg): 0.57 | Median RTV/hCD45 at end of study ([9]; 2.6 mg/kg): >4 | EFS T/C ([9]; 5.2 mg/kg): 2.0 | EFS activity ([9]; 5.2 mg/kg): Low | Estimate of median time to event ([9]; 5.2 mg/kg): 11.3 days | Median group response ([9]; 5.2 mg/kg): PD2 (if the TGD value >1.5, the mouse was considered PD2) | Response activity ([9]; 5.2 mg/kg): Int | Tumor volume T/C ([9]; 5.2 mg/kg): 0.44 | Median RTV/hCD45 at end of study ([9]; 5.2 mg/kg): >4 | EFS T/C ([9]; 10.4 mg/kg): 3.1 | EFS activity ([9]; 10.4 mg/kg): Int | Estimate of median time to event ([9]; 10.4 mg/kg): 17.9 days | Median group response ([9]; 10.4 mg/kg): PD2 (if the TGD value >1.5, the mouse was considered PD2) | Response activity ([9]; 10.4 mg/kg): Int | Tumor volume T/C ([9]; 10.4 mg/kg): 0.22 | Median RTV/hCD45 at end of study ([9]; 10.4 mg/kg): >4 | EFS T/C ([9]; 20.8 mg/kg): >7.2 | EFS activity ([9]; 20.8 mg/kg): High | Median group response ([9]; 20.8 mg/kg): MCR | Response activity ([9]; 20.8 mg/kg): High | Tumor volume T/C ([9]; 20.8 mg/kg): 0.15 | Median RTV/hCD45 at end of study ([9]; 20.8 mg/kg): 0.3 | Ymin ([10]; A-673, minimum T/C): 13.1% | IC50 ([10]; read-out: Absolute IC50): 0.032 µM | IC50 ([10]; read-out: Relative IC50): 0.03 µM | IC50 ([11]; read-out: Absolute IC50): 0.028 µM | IC50 ([11]; read-out: Relative IC50): 0.024 µM | Ymin ([11]; SK-N-BE(1), minimum T/C): 4.0% | Ymin ([12]; CHLA-136, minimum T/C): 10.4% | IC50 ([12]; read-out: Absolute IC50): 0.039 µM | IC50 ([12]; read-out: Relative IC50): 0.036 µM | IC50 ([13]; read-out: Absolute IC50): 0.01 µM | IC50 ([13]; read-out: Relative IC50): 0.009 µM | Ymin ([13]; minimum T/C): 6.6% | EFS T/C [14]: >1.7 | Median group response [14]: PD2 (if the TGD value >1.5, the mouse was considered PD2) | Response activity [14]: Int | Tumor volume T/C [14]: 0.31 | Median RTV/hCD45 at end of study ([14]; RTV): 2.1
